This is a sample that favours compounds with a hit; in the whole collection about 2.9% have one here.
ERAP1 inh = ERAP1 (human) enzyme inhibition | recombinant ERAP1, Leu-AMC fluorescence, 60 min | 340,000 tested, 0.15% active | inhibition, % at 10.7 µM;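 active = mean replicate inhibition of at least 30%, or all replicates individually reaching that 30% level; inactive = mean below 30% and not every replicate reaching it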;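 also: 0% = neutral control wells and 100% = L-leucinethiol positive control wells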
DENV2 CPE rescue = protects cells from dengue virus 2 cytopathic effect | 350,000 tested, 1.7% active | AID 651640 | CPE inhibition, % at 9.99 µM | DENV2-infected cells, cytopathic effect rescue, plate reader; in the data active = CPE inhibition above about 20%, passing the limit was not always enough; inconclusive = no clear call, values can overlap the other calls; tested in BHK-21 cells;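 also: 0% = median of neutral control wells and 100% = median of positive control wells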
SIRT5 block = blocks human SIRT5 desuccinylation of peptide; Q9NXA8; Purified SirT5, succinyl-peptide AMC, trypsin-coupled fluorescence; inhibition, % at 15 µM; 330,000 tested, 1.1% active; in the data active = inhibition above about 15%; inconclusive = no clear call, values can overlap the other calls
Target sequence (Q9NXA8 whole entry, looked up): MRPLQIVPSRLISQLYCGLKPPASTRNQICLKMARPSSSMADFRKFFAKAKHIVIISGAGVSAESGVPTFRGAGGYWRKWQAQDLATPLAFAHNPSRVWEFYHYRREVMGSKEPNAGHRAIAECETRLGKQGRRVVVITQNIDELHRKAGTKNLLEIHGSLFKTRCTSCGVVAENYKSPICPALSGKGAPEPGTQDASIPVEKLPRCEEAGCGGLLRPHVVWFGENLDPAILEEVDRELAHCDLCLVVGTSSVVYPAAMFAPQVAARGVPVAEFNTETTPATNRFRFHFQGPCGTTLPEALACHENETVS
CAL PDZ FP-1 = blocks peptide binding to the human CAL PDZ domain; Q9HD26; purified CAL PDZ, TMR-peptide fluorescence polarization, 1 h; inhibition, % at 24.9 µM; 300,000 tested, 0.92% active; AID 602252;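 active = mean inhibition of at least 30% with at least half of replicates also reaching 30%; inconclusive = no clear call, values can overlap the other calls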;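 also: 0% = DMSO neutral control and 100% = excess unlabeled competitor peptide PRC23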
CAL PDZ FP-2 = blocks peptide binding to human CAL PDZ domain | purified CAL PDZ, TMR-peptide fluorescence polarization, 1 h | AID 504414 | 330,000 tested, 0.02% active | inhibition, % at 20 µM;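 active = highest replicate inhibition of at least 40%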;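 also: plate controls were DMSO neutral control wells for no effect and unlabeled competitor peptide control wells for full effect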
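Material: tagged CAL PDZ domain; buffer or medium: 25 mM sodium phosphate pH 7.4, 150 mM NaCl, TCEP, IgG, Thesit; compound dosing: single point, 20 µM; schedule: 1 h incubation at room temperature before polarization reading; measured by: FP readout, S and P plane fluorescence; read-out basis: percent inhibition from loss of millipolarization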
S100A4 MyoIIA = blocks human S100A4 binding to myosin IIA peptide; AID 652163; inhibition, % at 10.7 µM; S100A4/TAMRA-MyoIIA peptide fluorescence polarization; P26447; 360,000 tested, 0.14% active;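 active = mean inhibition of at least 70% across replicates, with every replicate also reaching that level; inconclusive = mean inhibition reaches 70% but some replicates fall short; inactive = mean inhibition below 70%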
Target sequence (P26447 whole entry, looked up): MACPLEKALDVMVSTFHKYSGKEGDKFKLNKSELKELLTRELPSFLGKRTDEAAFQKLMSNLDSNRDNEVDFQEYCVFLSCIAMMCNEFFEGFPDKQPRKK
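Material: human S100A4 monomer with TAMRA-labelled myosin IIA peptide; buffer or medium: HEPES pH 7.2 with CaCl2, KCl, NaCl, DTT, Triton; compound dosing: one concentration per compound; schedule: 5 min incubation before reading; benchmarks: neutral control DMSO, positive control TFP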
Starred values were filed as active, the others as inactive; ? = inconclusive; · = no result shown; ! = not active in a repeat.

SMILES	ERAP1 inh	DENV2 CPE rescue	SIRT5 block	CAL PDZ FP-1	CAL PDZ FP-2	S100A4 MyoIIA
O=C(C[C@@H]1CC[C@@H]2[C@H](COC[C@H](O)CN2CC2CCOCC2)O1)N1CCOCC1	1	102*	2	·	·	0
COC(=O)c1cn(CC(=O)N2CCCCCC2)c2ccccc12	·	·	·	-7	·	·
COc1ccc(S(=O)(=O)N(C)C[C@@H]2Oc3ccc(NC(=O)CCC(F)(F)F)cc3C(=O)N([C@H](C)CO)C[C@@H]2C)cc1	0	6	-5	·	·	-3
C[C@@H]1CN([C@H](C)CO)C(=O)c2cc(NC(=O)NC3CCCCC3)ccc2O[C@@H]1CN(C)C(=O)Nc1ccc(F)cc1	0	40*	-4	·	·	3
CCS(=O)(=O)Nc1ccc2c(c1)C(=O)N(C)C[C@H](OC)[C@H](C)CN(Cc1nccs1)[C@@H](C)CO2	1	2	-2	·	·	17
C[C@@H]1CN([C@@H](C)CO)C(=O)c2cc(-c3cccc(F)c3)cnc2O[C@@H]1CN(C)C(=O)C1CCC1	-2	0	-1	·	·	3
Cc1sc2nc(SC3CCOC3=O)n(Cc3ccccc3)c(=O)c2c1C (centres undefined)	-2	2	0	-1	-4	2
CC(=O)NC1C(OCc2ccccc2)OC(CO)C(OC(C)=O)C1OC(C)=O (centres undefined)	·	·	·	46*	1	·
CNC[C@H]1Oc2ccc(NS(=O)(=O)c3ccc(Cl)cc3)cc2CC(=O)N([C@@H](C)CO)C[C@@H]1C	2	27*	-3	·	·	-5
CN1C(=O)/C(=C\c2ccc(OC(=O)c3ccco3)cc2)SC1=S	1	15	-7	57*	-1	0
COc1cc(/C=C/C(=O)OCC(=O)c2ccc3c(c2)NC(=O)CO3)ccc1OC(F)F	37*	-3	-3	·	0	-1
O=C(C1CCCCC1)N1CC2(C1)[C@H](c1ccccc1)[C@H](CO)N2C(=O)c1cccnc1	2	28*	-1	·	·	-10
CCCCCCN1C[C@H](n2cc(-c3ccc(F)cc3)nn2)[C@@H](O)C[C@@H]1c1ccccc1	3	93*	-1	·	·	-4
O=C(CCN1CCOCC1)N/N=C/c1cc([N+](=O)[O-])ccc1OC(F)F	-4	22*	2	-3	0	-5
C[C@H]1CN([C@@H](C)CO)C(=O)Cc2cc(NC(=O)Nc3ccccc3)ccc2O[C@H]1CN(C)C(=O)Nc1ccccc1	0	1	·	·	·	4
COCCNC(=O)C1(C)CCN(C(=O)c2ccc3sccc3c2)C1 (centres undefined)	1	54*	·	·	·	-4
CCNC(=O)C[C@H]1CC[C@H]2[C@@H](COc3ccc(NS(C)(=O)=O)cc3C(=O)N2C)O1	1	7	7	·	·	1
CCCN1[C@@H]2Cn3c(ccc(-c4ccc(F)cc4)c3=O)[C@H]1[C@@H](C(=O)NCC)[C@@H]2CO	1	12	-3	·	·	0
COc1cccc(-c2ccc(C3[C@H]4CNC[C@@H]3N4Cc3cccnc3)cc2)c1 (some centres undefined)	·	28*	·	·	·	·
CCCN1[C@@H]2c3ccc(-c4ccncc4)c(=O)n3C[C@@H]2[C@@H](CO)[C@@H]1C(=O)OC	11	-2	1	·	·	-5
CCC(=O)N1[C@H](CO)[C@H](c2ccc(-c3ccccc3)cc2)[C@H]1CNC(=O)COC	-4	0	-1	·	·	-2
COc1cc(OC)cc(-c2c(-c3cccs3)c3cc(-c4ccc5c(c4)OCO5)ccc3n2C)c1	5	14	·	3	1	4
C[C@H](NC(=O)C[C@H]1C[C@@H]2c3cc(NC(=O)CN(C)C)ccc3O[C@@H]2[C@H](CO)O1)c1ccccc1	3	1	2	·	·	108*
Cc1cc(C)c2c3c(sc2n1)C(=O)N(c1ccccc1C)CC(=O)N3	-4	-6	-3	74*	-1	16
C[C@H]1CN([C@@H](C)CO)C(=O)c2cc(NS(=O)(=O)c3ccc(Cl)cc3)ccc2O[C@H]1CN(C)S(=O)(=O)c1cccs1	-2	22*	1	·	·	-24
SMILES	ERAP1 inh	DENV2 CPE rescue	SIRT5 block	CAL PDZ FP-1	CAL PDZ FP-2	S100A4 MyoIIA
CC(C)(C)S(=O)N1Cc2cc(=O)n(Cc3ccccc3)c(CCO)c2[C@H]1CCO (some centres undefined)	2	3	26*	-2	0	-12
COc1ccc(-c2ccc([C@H]3[C@@H](C#N)N(C(=O)NC(C)C)[C@H]3CO)cc2)cc1	2	-13	13	·	·	15
CO[C@@H]1CN(C)C(=O)c2ccc(NC(=O)C3CCC3)cc2OC[C@H](C)N(Cc2ccccn2)C[C@H]1C	0	0	-4	·	·	-3
CC(C)[C@@H](C)NC(=O)N(C)C[C@@H]1OCc2ccccc2-c2c(n(C)c3ccccc23)C(=O)N([C@@H](C)CO)C[C@@H]1C	2	12	19*	·	·	-3
CCCN1C(=O)N(C)C(N(O)C(=O)NC)C1(C)C (centres undefined)	·	·	·	39*	0	·
COc1ccc2c3c([nH]c2c1)[C@@H](CO)N(CC1CC1)CC31CN(C(=O)c2cccc(F)c2)C1	·	4	·	·	·	·
CCCNC(=O)N(C)C[C@H]1Oc2cc(C#CC3CC3)ccc2S(=O)(=O)N([C@@H](C)CO)C[C@H]1C	0	14	-1	·	·	-2
COc1ccc(-c2cc(-c3ccccc3)c(C#N)c(SCC(=O)O)n2)cc1	10	-1	-8	·	-5	0
CC(C)c1cn(CC[C@@H]2CC[C@@H](NC(=O)c3cccc(F)c3)[C@H](CO)O2)nn1	2	0	-2	·	·	17
CCCCC(=O)N/N=C/c1cc([N+](=O)[O-])ccc1N1CCOCC1	·	·	·	-2	0	·
COc1cccc(NC(=O)N2[C@@H]3CNC[C@H]2C3c2ccc(-c3cccnc3)cc2)c1 (some centres undefined)	-1	22*!	-2	·	·	3
CCC(=O)Nc1ccc2c(c1)OC[C@H](C)N(C(=O)C1CC1)C[C@@H](C)[C@@H](OC)CN(C)C2=O	·	-4	-6	·	·	·
OC[C@@H]1[C@@H](c2ccccc2)C2(CN(Cc3nccs3)C2)N1CCC(F)(F)F	6	0	1	·	·	4
CC(=O)N1[C@@H]2Cn3c(ccc(C4=CCCCC4)c3=O)[C@H]1[C@@H](C(=O)N[C@@H](C)c1ccccc1)[C@@H]2CO	-2	-3	-14	·	·	?
COCC(=O)Nc1ccc2c(c1)C(=O)N(C)[C@H]1CC[C@@H](CC(=O)NCc3ccccc3Cl)O[C@@H]1CO2	·	-5	·	·	·	·
Cc1ccccc1C(=O)OCC(=O)N1CC(=O)Nc2ccccc21	-5	-8	-3	·	·	0
